Data on 10 molecules can be found in PMC6459016 (Journal of computer-aided molecular design, 2019).

Like-named read-outs stand apart in the source and are kept apart here.

In general, IC50 refers to the midpoint of a concentration-inhibition curve.

The target of series [1] is T1, recombinant human GALK1 (Homo sapiens, UniProt P51570). In words: GALK1 inhibition assay. The series is classed as biochemical. As to conditions: for IC50: luminescence GALK1-ATP-depletion assay, ATP 35 μM, galactose 100 μM; for MR (maximal % inhibition): maximal % inhibition at 57 μM compound. Summed up: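 Recombinant human GALK1 was run in 1536-well format against test compound at 6 doses (3 nM – 57 μM). Reactions were started with ATP (35 μM) and galactose (100 μM), both near their K_M under these conditions. Remaining ATP was read by Kinase-Glo luminescence. Normalized concentration-response data were fitted to a four-parameter logistic to give IC50 and efficacy (maximal response).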

Series [2] is described as follows: Kinetic aqueous solubility. As to conditions: kinetic aqueous solubility in PBS 7.4 buffer from a 10 mM DMSO stock. The series is classed as physicochemical.
Series [3] in a line: Stirring double-sink PAMPA permeability. The series is classed as in vitro ADME. As to conditions: in-house at NCATS. Summed up:
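Effective permeability was measured by passive diffusion in a stirring double-sink PAMPA. Sample preparation, analysis and data processing were fully automated.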
Background: In PAMPA a lipid-coated filter parts donor from acceptor wells.

Series [4] in a line: Rat liver microsome stability. The series is classed as in vitro ADME. As to conditions: 37 °C, NADPH.
Series [5] addresses T1, recombinant human GALK1. As to conditions: cited from earlier work.

T1 sequence (P51570 whole entry): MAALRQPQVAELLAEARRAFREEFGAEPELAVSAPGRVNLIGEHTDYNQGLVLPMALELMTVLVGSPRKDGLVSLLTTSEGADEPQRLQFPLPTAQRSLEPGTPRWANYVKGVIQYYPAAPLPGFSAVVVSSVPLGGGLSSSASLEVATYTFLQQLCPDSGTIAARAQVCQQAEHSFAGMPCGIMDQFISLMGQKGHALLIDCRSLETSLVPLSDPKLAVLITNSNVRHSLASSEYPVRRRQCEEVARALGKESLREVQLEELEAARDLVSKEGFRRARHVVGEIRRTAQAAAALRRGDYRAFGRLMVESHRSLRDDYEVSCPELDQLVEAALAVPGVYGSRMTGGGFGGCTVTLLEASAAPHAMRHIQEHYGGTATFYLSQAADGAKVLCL

For `COc1ccc(-c2csc(NC(=O)c3ccccc3NS(=O)(=O)c3ccc(C)cc3)n2)cc1` [C5], in series [1], the IC50 came to 11.1 µM and the “MR (maximal % inhibition)” value was determined as 75.9%. Moreover, in series [2], the Solubility is given as under 1.0 Ug/ml. The molecule further had a Permeability in series [3] of 30.1 ×10⁻⁶ cm/s. For the same molecule, in series [4], the “Microsomal T1/2” value stood at 6.3 m.
In the same order, the values of `O=C(Nc1nc(-c2ccccc2)cs1)c1ccncc1NS(=O)(=O)c1ccc(N2CCCC2=O)cc1` [C10] are 44.5 µM, 62.5%, 57.0 Ug/ml, 313.5 ×10⁻⁶ cm/s and 1.6 m.
In the same order, the values of `Cc1ccc(S(=O)(=O)Nc2cc(C(F)(F)F)ccc2C(=O)Nc2nc(-c3ccccc3)cs2)cc1` [C3] are 15.9 µM, 92.9%, under 1.0 Ug/ml, 82.2 ×10⁻⁶ cm/s and 15.0 m.
Take `O=C1CCCC2=C1C(c1[nH]ncc1Cl)N=C(Nc1nc3ccccc3o1)N2` (stereo not shown) [NCGC00238624]: the IC50 in series [5] (GALK1) is 4.7 µM. The Mode of inhibition result in series [5] (with respect to ATP and galactose substrate) was “competitive with respect to ATP and uncompetitive to galactose substrate”.
With `Cc1ccccc1S(=O)(=O)Nc1cnccc1C(=O)Nc1nc(-c2ccccc2)cs1` [C7], in series [1], the IC50 is 11.1 µM and the “MR (maximal % inhibition)” value came out at 90.3%. The same molecule gave a Solubility in series [2] of 50.0 Ug/ml. Moreover, the Permeability in series [3] was 1064.7 ×10⁻⁶ cm/s.
For the molecule `Cc1ccc(S(=O)(=O)Nc2cc(Cl)c(Cl)cc2C(=O)Nc2nc(-c3ccccc3)cs2)cc1` [C4], in series [1], the IC50 worked out at 22.2 µM and the “MR (maximal % inhibition)” value is listed as 89.3%. In series [2], the Solubility is under 1.0 Ug/ml. Besides, the Permeability in series [3] was under 5.0 ×10⁻⁶ cm/s. The “Microsomal T1/2” value in series [4] stood at 13.0 m.
In the case of `Cc1ccc(S(=O)(=O)Nc2cnccc2C(=O)Nc2nc(-c3ccccc3)cs2)cc1` [C2], in series [1], the IC50 amounted to 14 µM and the “MR (maximal % inhibition)” value came to 83.5%. In series [2], this molecule had a Solubility of 9.4 Ug/ml. Also, in series [3], the Permeability came to 724.3 ×10⁻⁶ cm/s. The “Microsomal T1/2” value in series [4] is on record as 17.0 m.
In the same order, the values of `COc1ccc(S(=O)(=O)Nc2cnccc2C(=O)Nc2nc(-c3ccccc3)cs2)cc1` [C8] are 15.7 µM, 84.5%, 54.1 Ug/ml, 674.5 ×10⁻⁶ cm/s and 1.6 m.
As to `O=C(Nc1nc(-c2ccccc2)cs1)c1ccncc1NS(=O)(=O)c1ccc(-c2ccccc2)cc1` [C9], in series [1], the concentration for half-maximal inhibition (IC50) is 17.7 µM and the “MR (maximal % inhibition)” value is given as 88.5%. The Solubility in series [2] was under 1.0 Ug/ml. For the same molecule, the Permeability in series [3] is under 1.0 ×10⁻⁶ cm/s. In addition, the “Microsomal T1/2” value in series [4] is 2.0 m.
The like results for `Cc1ccc(-c2csc(NC(=O)c3ccccc3NS(=O)(=O)c3ccc(C)cc3)n2)cc1` [C6] were, in that order, 14 µM, 81.0%, under 1.0 Ug/ml, 35.6 ×10⁻⁶ cm/s and 2.6 m.
